# Hits are enriched below; roughly 6.1% of the tested compounds scored in any of these assays.
# WT yeast gro inh – growth inhibition of WT yeast, mitochondrial fusion screen | mitochondrial fusion phenotypic screen, WT strain | inhibition, % at 10 µM | 190,000 compounds, 2.1% hits; in the data active = inhibition above about 58%; tested in S. cerevisiae
# DAT uptake mod – human DAT dopamine uptake with cocaine, either direction; Q01959; LLC-PK1 hDAT cells, [14C]-dopamine uptake with cocaine IC80; actives deviate in either direction; 110,000 compounds, 1.3% hits; B-score at 10 µM;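 active = Z score or B-score, a plate-position-corrected score, falls beyond the plate's 99.7% confidence bounds, in either direction; inactive = both scores lie inside the 99.7% bounds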;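 note: scored against the spread of the other compound wells on the same plate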
# Target sequence (Q01959 whole entry, looked up): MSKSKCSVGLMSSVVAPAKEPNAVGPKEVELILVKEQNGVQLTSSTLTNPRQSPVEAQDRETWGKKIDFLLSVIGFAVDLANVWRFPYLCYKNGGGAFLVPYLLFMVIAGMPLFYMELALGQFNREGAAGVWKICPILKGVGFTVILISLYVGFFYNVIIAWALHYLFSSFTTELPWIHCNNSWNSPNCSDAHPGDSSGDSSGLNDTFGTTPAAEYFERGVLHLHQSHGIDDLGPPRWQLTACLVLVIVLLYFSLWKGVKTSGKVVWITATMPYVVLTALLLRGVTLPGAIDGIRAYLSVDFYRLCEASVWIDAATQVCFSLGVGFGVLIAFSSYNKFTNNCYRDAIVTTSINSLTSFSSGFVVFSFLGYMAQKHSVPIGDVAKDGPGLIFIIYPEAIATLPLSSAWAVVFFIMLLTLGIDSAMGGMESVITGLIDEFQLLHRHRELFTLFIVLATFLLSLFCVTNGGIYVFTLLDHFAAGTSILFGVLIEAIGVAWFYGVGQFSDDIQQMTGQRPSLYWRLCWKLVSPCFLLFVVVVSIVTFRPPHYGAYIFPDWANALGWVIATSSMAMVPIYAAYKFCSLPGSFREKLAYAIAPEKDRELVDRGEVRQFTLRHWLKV
# Yeast life ext – yeast lifespan extension. inhibition of the nicotinamide effect, % at 10 µM. 130,000 compounds, 0.68% hits. S. cerevisiae growth with nicotinamide, OD615; deaD strain in restrictive glucose medium;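 active = inhibition above a set limit, placed 3 SD over the median of all compounds, cut at about 26% in these data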;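 note: 0% = nicotinamide-treated wells and 100% = cells grown without nicotinamide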
#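 Measured by: optical density (absorbance) at 615 nm; System: modified budding yeast, DeaD strain; Medium: restrictive CSMM-D dextrose medium; Timing: 4 h preincubation then 48 h treatment at 30 °C.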
# RAM network inh – blocks the yeast RAM network; AID 868; S. cerevisiae dse1pr::URA3 reporter, 5-FOA growth OD615, 2 d; analog-sensitive cbk1-as2 kinase mutant strain; inhibition, % at 50 µM; 190,000 compounds, 1.8% hits;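 active = inhibition above a set limit, 3 SD over mean compound inhibition, cut at about 8.4% in these data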;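 note: 0% = DMSO-only wells with no growth and 100% = 10 µM 1-NA-PP1 full growth; inhibition rescues growth on 5-FOA so higher OD means more RAM inhibition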
# Measles CPE – protection of cells from measles virus; AID 841; protection (pct of control), % at 4 µM; Measles virus-infected cells, CPE protection, absorbance; 140,000 compounds, 1.5% hits; in the data active = protection mostly above about 24%, no sharp cut-off; inactive = mostly below about 26%
# BB579 growth dn – reduces growth of yeast BB579 in restrictive medium; S. cerevisiae BB579 growth, OD615, 48 h; inhibition, % at 10 µM; 140,000 compounds, 0.51% hits; AID 804;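 active = inhibition above a set limit, 3 SD over the mean compound inhibition, cut at about 44% in these data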
#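 System: Saccharomyces cerevisiae DeaD strain BB579, replicative lifespan model yeast. Buffer or medium: restrictive glucose-based CSMM-D medium. Doses: one dose, 10 µM compound with 0.25% DMSO. Timing: 4 h preincubation and 48 h exposure at 30 °C. Detection: turbidity as optical density at 615 nm. Benchmarks: amphotericin B 10 µg/mL, positive.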
# * marks the source's active call; other numbers are inactive results; nt = no result shown.
SMILES,WT yeast gro inh,DAT uptake mod,Yeast life ext,RAM network inh,Measles CPE,BB579 growth dn
COc1ccc(-c2nc(CN3CCN(c4cc(C)nc(C)c4)CC3)c(C)o2)c2ccccc12,36.5,nt,nt,-0.8,nt,nt
COc1ccc(-c2csc(CCN3N=C(C)CC3=O)n2)cc1,5.1,nt,nt,-0.4,nt,nt
CCN=c1scc(-c2ccc3c(c2)NC(=O)CO3)n1N=C1CCCC1,3.3,5.55*,-11.1,4.4,22.6,-75.9
Cc1cc(CSc2ccccc2)ccc1NC(=O)c1ccc(Br)cc1,0.3,nt,6.1,3.8,24.6,-9.0
Cc1c(Cl)cccc1NC(=O)c1nc(C)n(-c2cc(OC(C)C)c(Cl)cc2Cl)n1,75.2*,0.0406,-11.8,3.9,nt,-41.8
CC1CCCN(C(=O)N2c3ccccc3Sc3ccccc32)C1 (stereo not given),69.4*,-1.15,-5.6,10.2*,21.6,-25.3
COc1ccc(S(=O)(=O)N2CCSC2c2ccc(N)cc2)cc1 (stereo not given),-9.8,0.0348,-4.6,0.8,11.3,-25.8
O=C(CCc1nnc(CCCCc2ccccc2)o1)NCc1cccc(F)c1,13.8,nt,nt,-0.1,nt,nt
Cc1cc(Nc2cccc([N+](=O)[O-])c2)c2ccccc2n1,-1.5,nt,nt,0.4,nt,nt
COc1cccc(C2NC(=O)c3sc(=S)n(-c4ccccc4)c3N2)c1 (stereo not given),7.4,0.0106,-10.6,3.9,7.0,-55.4
O=C(Oc1ccc(-c2nnco2)cc1)N(c1ccccc1)c1ccccc1,58.3*,0.918,-8.5,4.0,11.6,-34.8
Cc1ccc(CNC(=O)C(C(=O)NCc2ccc(C)o2)c2ncc(C(F)(F)F)cc2Cl)o1,0.6,nt,nt,2.9,nt,nt
O=c1c2ccccc2nc(SCc2ccccc2)n1Cc1ccco1,49.4,0.159,0.1,6.6,14.2,-65.3
Cc1cccc(C(=O)c2cnc3ccccc3c2-c2ccccc2)c1,62.4*,-0.149,18.2,9.9*,16.6,-10.8
O=[N+]([O-])c1cc(S(=O)(=O)Nc2ccccc2)ccc1NCc1ccccc1,57.7,nt,4.6,7.3,36.8*,0.4
CCNc1nc(NCC)nc(SCCOC(=O)c2ccccc2)n1,9.7,1.17,nt,0.6,5.7,-11.2
Cc1ccc(NC(=O)N(Cc2nc3ccccc3c(=O)[nH]2)Cc2cccs2)cc1,-12.7,nt,-6.2,1.4,19.4,-8.6
CC(C)n1cnc2c(Nc3ccc(C(=O)O)cc3)nc(Cl)nc21,nt,-3.99*,nt,nt,nt,nt
CCCCCc1c(C)nc(N2CCc3ccccc3C2)[nH]c1=O,-2.5,0.497,-1.2,3.0,8.6,-64.1
Cc1cccn2c(=O)c(C=NCCO)c(Nc3ccc(Cl)cc3)nc12,-7.9,nt,nt,8.9*,nt,nt
Cc1noc(/C=C/c2ccc(-c3ccccc3Cl)o2)c1[N+](=O)[O-],6.5,-0.888,-4.7,8.9*,23.1,-36.5
O=C(/C=C/c1ccc(N2CCC(c3ccccc3)=N2)cc1)c1ccccc1,8.8,nt,nt,11.0*,nt,nt
CCc1cc(-c2n[nH]c(=S)n2-c2cccc(C)c2)cs1,61.3*,nt,-17.0,2.4,3.4,8.3
O=C(COc1ccc([N+](=O)[O-])cc1)NNC(=S)NC(=O)c1ccc(Br)cc1,70.1*,nt,nt,0.8,nt,nt
CCOC(=O)c1c(C)oc2c1cc(O)c1ccccc12,0.8,0.564,-7.2,0.3,17.4,-32.9
SMILES,WT yeast gro inh,DAT uptake mod,Yeast life ext,RAM network inh,Measles CPE,BB579 growth dn
CC(=O)c1c(C)[nH]c(C(=O)COC(=O)CCSc2ccccc2)c1C,-3.8,nt,-0.7,3.0,8.1,-15.0
Cc1ccc(N2C(=O)CC(Sc3nc4ccccc4o3)C2=O)cc1Cl (stereo not given),16.7,-7.16*,11.0,4.2,5.5,-32.2
COc1ccc(-n2nnnc2SC(C)C(N)=O)cc1 (stereo not given),0.9,-5.16*,-6.8,0.7,3.9,-59.3
Nc1cc(=O)[nH]c(SCC(=O)NNC(=O)Cc2ccccc2)n1,-14.8,nt,nt,0.6,nt,nt
Cc1ccc(SCCNC(=O)/C=C/c2cccc([N+](=O)[O-])c2)cc1,16.9,nt,-5.0,9.7*,11.5,-24.2
O=S(=O)(c1ccc(Cl)cc1)N1CCC2(CC1)CO2,-7.8,nt,nt,0.4,nt,nt
CC(C)(C)[C@H]1C=C(C(=O)Nc2ccccc2)O[C@@H](OCCCCO)C1,nt,0.449,nt,nt,nt,nt
Cc1ccc(-c2c(C(=O)N(C)Cc3ccccc3)oc(=O)c3ccccc23)cc1,67.4*,nt,4.7,3.0,7.9,-19.6
COc1ccc(N=CC2=C(Nc3ccc(OC)cc3)c3c(C)nn(-c4ccccn4)c3CC2)cc1,nt,-0.002,nt,nt,nt,nt
COC(=O)CSc1nc(C)c2c(n1)CCCC2,0.3,nt,nt,0.4,nt,nt
Cc1ccc(Nc2nnc(SCC(=O)NCCN3C(=O)CSC3=O)s2)cc1C,11.7,nt,-5.3,3.5,4.6,-1.8
OC1CCCN(c2c3c(nc4cc(-c5cccc(F)c5)nn24)CCCC3)C1 (stereo not given),69.4*,nt,nt,1.0,nt,nt
COc1cccc(C2=NOC(C(=O)NC(C)C)C2)c1 (stereo not given),12.8,0.307,-12.6,0.5,56.9*,-6.0
O=C(Nc1ccc2c(c1)OCCO2)C(=S)NCc1ccccc1,38.5,nt,nt,8.7*,nt,nt
COC(=O)CSc1ccc2nnc(-c3ccc(OC)c(OC)c3)n2n1,14.7,0.833,-0.8,0.3,13.0,-12.1
Cc1ccc2c(c1)c1c(n2CC(O)CNC2CCCCC2)CCCC1 (stereo not given),93.1*,0.0232,nt,0.8,nt,nt
COc1ccc2c(c1)C(c1ccccc1)=NNC(c1ccco1)=N2,-5.1,0.343,-25.0,2.6,49.0*,-29.2
CCOC(=O)c1c(C)nc2sc(C(=O)Nc3ccc(OC)cc3)c(N)c2c1-c1ccc(OC)cc1,20.5,-0.67,-10.9,8.7*,3.8,-49.5
COc1ccc(-c2cccc(C3CC=CC4C3C(=O)N(Cc3ccccc3)C4c3ccc(OC)c(Cl)c3)c2)cc1 (stereo not given),nt,-0.496,nt,nt,nt,nt
CCOc1cc(NC(=S)NCc2ccco2)c(OCC)cc1NC(=O)C1CC1,-29.0,nt,0.0,4.1,36.8,-12.2
COc1ccc(C2C(C(C)=O)=C(C)N=c3s/c(=C\c4ccco4)c(=O)n32)c(OC)c1 (stereo not given),-8.0,0.548,-5.0,3.3,2.9,-38.9
O=C(CSc1nc2ccccc2c(=O)n1Cc1ccco1)N1CCN(c2ccccc2)CC1,-5.0,0.076,-3.1,3.3,44.6*,-5.2
Cc1onc(-c2ccccc2Cl)c1C(=O)Nc1nnc(C(C)C)s1,10.8,0.0543,-8.0,1.9,4.2,-10.5
O=C(CSc1nnc(SCc2cccc3ccccc23)s1)c1ccc2c(c1)OCO2,22.3,nt,-6.6,8.8*,19.8,-35.8
COc1ccc(-c2nnc(SCc3nnc(-c4ccc(Cl)cc4)o3)n2-c2ccccc2)cc1,63.6*,0.498,-9.9,3.6,19.8,-19.1

# Source: PubChem BioAssay (several laboratories)
